Source: ChEMBL document CHEMBL5096186, “Design, Synthesis, and Biological Evaluation of Novel Pyrimido[4,5-b]indole Derivatives Against Gram-Negative Multidrug-Resistant Pathogens” (J Med Chem, 2021)
Values after ≈ are worked out from the molar mass of the structure shown.

Columns and labels:
Pseudomonas aeruginosa [1] = test: Antibacterial activity against multidrug resistant Pseudomonas aeruginosa strains 15 1 to 3 assessed as reduction in bacterial growth incubated for 18 to 20 hrs by CLSI based microdilution method; type: functional; settings: time 18-20 hrs
Summary of the method: (§1)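 Broth microdilution per CLSI. Compounds dissolved in DMSO (levofloxacin and meropenem in water) as 64 μg/mL stock, then serial twofold dilutions in broth giving 64 to 0.008 μg/mL. […] Clinical isolates tested as several strains per group; racemic GP-1 served as positive control; values given as MIC ranges.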

Escherichia coli [2] = test: Antibacterial activity against ESBL-producing Escherichia coli ATCC 35218 strains 15 1 to 3 assessed as reduction in bacterial growth incubated for 18 to 20 hrs by CLSI based microdilution method; type: functional; settings: time 18-20 hrs
Summary of the method: (§2)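 CLSI broth microdilution. Compounds in DMSO (levofloxacin and meropenem in water), serial twofold dilutions in broth, 64 to 0.008 μg/mL. […] Results reported as MIC ranges across strains.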

Escherichia coli [3] = test: Antibacterial activity against Escherichia coli ATCC 35218 strains 15 1 to 3 assessed as reduction in bacterial growth incubated for 18 to 20 hrs by CLSI based microdilution method; type: functional; settings: time 18-20 hrs; summary of the method: as §2
Staphylococcus aureus [4] = test: Antibacterial activity against methicillin-sensitive Staphylococcus aureus strains 15 1 to 4 assessed as reduction in bacterial growth incubated for 18 to 20 hrs by CLSI based microdilution method; type: functional; settings: time 18-20 hrs; summary of the method: as §1
[5] = test system: Staphylococcus epidermidis; test: Antibacterial activity against methicillin-sensitive Staphylococcus epidermidis strains 15 1 to 4 assessed as reduction in bacterial growth incubated for 18 to 20 hrs by CLSI based microdilution method; type: functional; settings: time 18-20 hrs; summary of the method: as §1
Pseudomonas aeruginosa [6] = test: Antibacterial activity against wild type Pseudomonas aeruginosa ATCC 27853 assessed as reduction in bacterial growth incubated for 18 to 20 hrs by CLSI based microdilution method; type: functional; settings: time 18-20 hrs; summary of the method: as §2
Acinetobacter baumannii [7] = test: Antibacterial activity against wild type Acinetobacter baumannii NCTC 13304 assessed as reduction in bacterial growth incubated for 18 to 20 hrs by CLSI based microdilution method; type: functional; settings: time 18-20 hrs; summary of the method: as §1
Escherichia coli [8] = test: Antibacterial activity against ESBL-producing multidrug resistant Escherichia coli assessed as reduction in bacterial growth incubated for 18 to 20 hrs by CLSI based microdilution method; type: functional; settings: time 18-20 hrs; summary of the method: as §1
Escherichia coli [9] = test: Antibacterial activity against multidrug resistant wild type Escherichia coli ATCC BAA-2340 assessed as reduction in bacterial growth incubated for 18 to 20 hrs by CLSI based microdilution method; type: functional; settings: time 18-20 hrs; summary of the method: as §1
Pseudomonas aeruginosa [10] = test: Antibacterial activity against IMP4-producing multidrug resistant Pseudomonas aeruginosa assessed as reduction in bacterial growth incubated for 18 to 20 hrs by CLSI based microdilution method; type: functional; settings: time 18-20 hrs; summary of the method: as §1
Klebsiella pneumoniae [11] = test: Antibacterial activity against KPC2-producing multidrug resistant Klebsiella pneumoniae assessed as reduction in bacterial growth incubated for 18 to 20 hrs by CLSI based microdilution method; type: functional; settings: time 18-20 hrs; summary of the method: as §1
Klebsiella pneumoniae [12] = test: Antibacterial activity agains wild type Klebsiella pneumoniae ATCC BAA-2470 assessed as reduction in bacterial growth incubated for 18 to 20 hrs by CLSI based microdilution method; type: functional; settings: time 18-20 hrs; summary of the method: as §1
Klebsiella pneumoniae [13] = test: Antibacterial activity agains wild type Klebsiella pneumoniae ATCC BAA-1705 assessed as reduction in bacterial growth incubated for 18 to 20 hrs by CLSI based microdilution method; type: functional; settings: time 18-20 hrs; summary of the method: as §2
Escherichia coli [14] = test: Antibacterial activity against multidrug resistant wild type Escherichia coli NCTC 13353 assessed as reduction in bacterial growth incubated for 18 to 20 hrs by CLSI based microdilution method; type: functional; settings: time 18-20 hrs; summary of the method: as §1
Acinetobacter baumannii [15] = test: Antibacterial activity agains OXA23-producing multidrug resistant Acinetobacter baumannii assessed as reduction in bacterial growth incubated for 18 to 20 hrs by CLSI based microdilution method; type: functional; settings: time 18-20 hrs; summary of the method: as §1
Staphylococcus aureus [16] = test: Antibacterial activity against methicillin-resistant Staphylococcus aureus strains 15 1 to 4 assessed as reduction in bacterial growth incubated for 18 to 20 hrs by CLSI based microdilution method; type: functional; settings: time 18-20 hrs; summary of the method: as §1
[17] = molecular target: hERG (KCNH2) potassium channel (Homo sapiens, UniProt Q12809); test: Inhibition of hERG potassium channel assessed as maximum inhibition rate at 40 uM at -80 mV holding potential incubated for 120 seconds by whole cell-automated voltage clamp analysis assay relative to control; type: toxicity; settings: time 120 sec
Chain of hERG (KCNH2) potassium channel (Q12809 whole entry): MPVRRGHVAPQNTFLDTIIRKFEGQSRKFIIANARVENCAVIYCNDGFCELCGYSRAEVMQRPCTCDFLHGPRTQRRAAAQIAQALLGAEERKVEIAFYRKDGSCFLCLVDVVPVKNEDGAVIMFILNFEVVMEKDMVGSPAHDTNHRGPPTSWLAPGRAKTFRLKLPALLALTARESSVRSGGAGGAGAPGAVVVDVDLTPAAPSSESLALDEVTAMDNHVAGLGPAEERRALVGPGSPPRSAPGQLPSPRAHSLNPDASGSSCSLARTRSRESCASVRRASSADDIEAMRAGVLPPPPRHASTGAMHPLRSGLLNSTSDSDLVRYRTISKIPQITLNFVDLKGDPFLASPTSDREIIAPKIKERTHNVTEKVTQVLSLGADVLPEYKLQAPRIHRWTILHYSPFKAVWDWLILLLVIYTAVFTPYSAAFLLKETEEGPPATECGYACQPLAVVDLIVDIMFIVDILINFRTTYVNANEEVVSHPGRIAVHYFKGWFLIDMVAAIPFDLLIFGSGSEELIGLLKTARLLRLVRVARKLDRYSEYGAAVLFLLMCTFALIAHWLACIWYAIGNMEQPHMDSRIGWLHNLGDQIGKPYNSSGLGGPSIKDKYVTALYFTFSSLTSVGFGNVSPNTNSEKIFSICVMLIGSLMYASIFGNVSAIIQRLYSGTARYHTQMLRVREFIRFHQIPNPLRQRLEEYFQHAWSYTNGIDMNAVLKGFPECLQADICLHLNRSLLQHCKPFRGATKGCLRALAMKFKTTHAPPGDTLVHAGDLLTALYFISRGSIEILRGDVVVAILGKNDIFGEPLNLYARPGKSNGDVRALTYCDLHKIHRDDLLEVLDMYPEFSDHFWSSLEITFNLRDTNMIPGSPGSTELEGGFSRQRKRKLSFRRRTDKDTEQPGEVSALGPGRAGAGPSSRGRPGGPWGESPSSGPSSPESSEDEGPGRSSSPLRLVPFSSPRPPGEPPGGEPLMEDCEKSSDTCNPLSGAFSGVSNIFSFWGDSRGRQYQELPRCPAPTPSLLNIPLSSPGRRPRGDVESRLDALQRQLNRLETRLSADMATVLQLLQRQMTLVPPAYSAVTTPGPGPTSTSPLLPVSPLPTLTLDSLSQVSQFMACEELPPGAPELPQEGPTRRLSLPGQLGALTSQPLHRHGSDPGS
Summary of the method: (§3)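 Automated whole-cell patch clamp, holding potential −80 mV. Voltage protocol applied every 20 s. Baseline set with external solution containing 0.1% DMSO and stabilised 3 min. Compound applied until steady state, at least 3 min, then washout. Maximum tested concentration 40 μM, or 3 μM for cisapride as positive control.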

[18] = molecular target: Voltage-gated inwardly rectifying potassium channel KCNH2 (Homo sapiens, UniProt Q12809); test: Inhibition of hERG potassium channel assessed as […] at -80 mV holding potential incubated for 120 seconds by whole cell-automated voltage clamp analysis assay; type: toxicity; summary of the method: as §3
Chain of Voltage-gated inwardly rectifying potassium channel KCNH2 (Q12809 whole entry): as above

[19] = Metabolic stability in human liver microsome assessed as metabolic bioavailability at 0.1 uM in presence of NADPH incubated upto 60 mins by LC-MS/MS analysis; type: ADME; settings: liver microsomes
Summary of the method: (§4)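 Compound at 0.1 μM final, in 0.01% DMSO with 0.005% BSA. Incubated with rat or human liver microsomes at 0.33 mg/mL in 0.1 M Tris-HCl, pH 7.4, with 5 mM MgCl₂ and 1 mM NADPH, at 37 °C. Samples at 0, 7, 17, 30 and 60 min quenched with cold methanol and analysed by LC-MS/MS. Half-life, Cl_int and MF% derived as previously described.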

[20] = Metabolic stability in human liver microsome assessed as intrinsic clearance at 0.1 uM in presence of NADPH incubated upto 60 mins by LC-MS/MS analysis; type: ADME; settings: microsomes, 1 h; summary of the method: as §4
[21] = Metabolic stability in human liver microsome assessed as elimination half life at 0.1 uM in presence of NADPH incubated upto 60 mins by LC-MS/MS analysis; type: ADME; settings: liver microsomes, read-out: beta t1/2; summary of the method: as §4
[22] = Metabolic stability in rat liver microsome assessed as elimination half life at 0.1 uM in presence of NADPH incubated upto 60 mins by LC-MS/MS analysis; type: ADME; settings: liver microsomes, read-out: beta t1/2; summary of the method: as §4
[23] = Metabolic stability in rat liver microsome assessed as intrinsic clearance at 0.1 uM in presence of NADPH incubated upto 60 mins by LC-MS/MS analysis; type: ADME; settings: microsomes, 1 h; summary of the method: as §4
[24] = Metabolic stability in rat liver microsome assessed as metabolic bioavailability at 0.1 uM in presence of NADPH incubated upto 60 mins by LC-MS/MS analysis; type: ADME; settings: liver microsomes; summary of the method: as §4

Row | SMILES | MIC (Pseudomonas aeruginosa [1]) | MIC (Escherichia coli [2]) | MIC (Escherichia coli [3]) | MIC (Staphylococcus aureus [4]) | MIC [5] | MIC (Staphylococcus aureus [16]) | further results
1 | CNc1cc(F)cc2c1[nH]c1nc(Oc3cnc(C)nc3)nc(N3CC(=C(Br)CN)C3)c12 | 2 mg/L (≈ 4.01 µM) | 0.06 mg/L (≈ 0.12 µM) | 0.015 mg/L (≈ 0.03 µM) | < 0.008 mg/L | < 0.008 mg/L | – | –
2 | [2H]C([2H])([2H])Nc1cc(F)cc2c1[nH]c1nc(Oc3cnc(C(C)O)nc3)nc(N3CC(=C(CC)CN)C3)c12 (centres undefined) | – | – | – | – | – | – | MIC (Pseudomonas aeruginosa [6]): 8 mg/L (≈ 16.6 µM); MIC (Acinetobacter baumannii [7]): 2 mg/L (≈ 4.15 µM); MIC (Escherichia coli [8]): 4 mg/L (≈ 8.31 µM); MIC (Escherichia coli [9]): 2 mg/L (≈ 4.15 µM); MIC (Pseudomonas aeruginosa [10]): 16 mg/L (≈ 33.2 µM); MIC (Klebsiella pneumoniae [11]): 4 mg/L (≈ 8.31 µM); MIC (Klebsiella pneumoniae [12]): 8 mg/L (≈ 16.6 µM); MIC (Klebsiella pneumoniae [13]): 8 mg/L (≈ 16.6 µM); MIC (Escherichia coli [14]): 1 mg/L (≈ 2.08 µM); MIC (Acinetobacter baumannii [15]): 2 mg/L (≈ 4.15 µM)
3 | CNc1cc(F)cc2c1[nH]c1nc(Oc3cnc(C)nc3)nc(N3CC(=C(CO)C(C)C)C3)c12 | ≥ 64 mg/L | 0.5 mg/L (≈ 1.08 µM) | 0.125 mg/L (≈ 0.27 µM) | < 0.008 mg/L | < 0.03 mg/L | < 0.03 mg/L | –
4 | CNc1cc(F)cc2c1[nH]c1nc(Oc3cnc(C)nc3)nc(N3CC(=C(Cl)CN)C3)c12 | 8 mg/L (≈ 17.6 µM) | 1 mg/L (≈ 2.2 µM) | 0.25 mg/L (≈ 0.55 µM) | < 0.008 mg/L | < 0.008 mg/L | – | inhibition at 2 min, 40 µM [17]: 34.3%; IC50 [18]: > 40 µM
5 | CCC(CN)=C1CN(c2nc(Oc3cnc(C)nc3)nc3[nH]c4c(NC)cc(F)c(F)c4c23)C1 | > 64 mg/L | 64 mg/L (≈ 137 µM) | 0.5 mg/L (≈ 1.07 µM) | 0.25 mg/L (≈ 0.536 µM) | < 0.03 mg/L | 0.25 mg/L (≈ 0.536 µM) | –
6 | CNc1cc(F)cc2c1[nH]c1nc(Oc3cnc(C)nc3)nc(N3CC(=CC(C)O)C3)c12 (centres undefined) | > 16 mg/L | 0.5 mg/L (≈ 1.15 µM) | 0.125 mg/L (≈ 0.287 µM) | < 0.008 mg/L | < 0.008 mg/L | – | –
7 | CC(C)(O/N=C(\C(=O)N[C@@H]1C(=O)N2C(C(=O)[O-])=C(C[N+]3(CCNC(=O)c4ccc(O)c(O)c4Cl)CCCC3)CS[C@H]12)c1csc(N)n1)C(=O)O [CEFIDEROCOL] | – | – | – | – | – | – | MIC (Pseudomonas aeruginosa [6]): 4 mg/L (≈ 5.32 µM); MIC (Acinetobacter baumannii [7]): 2 mg/L (≈ 2.66 µM); MIC (Escherichia coli [8]): 0.25 mg/L (≈ 0.332 µM); MIC (Escherichia coli [9]): 4 mg/L (≈ 5.32 µM); MIC (Pseudomonas aeruginosa [10]): 1 mg/L (≈ 1.33 µM); MIC (Klebsiella pneumoniae [11]): 2 mg/L (≈ 2.66 µM); MIC (Klebsiella pneumoniae [12]): > 64 mg/L; MIC (Klebsiella pneumoniae [13]): 32 mg/L (≈ 42.5 µM); MIC (Escherichia coli [14]): 4 mg/L (≈ 5.32 µM); MIC (Acinetobacter baumannii [15]): 2 mg/L (≈ 2.66 µM)
8 | CCC(CN)=C1CN(c2nc(Sc3cnc(C)nc3)nc3[nH]c4c(NC)cc(F)cc4c23)C1 | > 16 mg/L | 1 mg/L (≈ 2.15 µM) | 0.5 mg/L (≈ 1.08 µM) | 0.008 mg/L (≈ 0.0172 µM) | < 0.008 mg/L | < 0.008 mg/L | –
9 | CNc1cc(F)cc2c1[nH]c1nc(Oc3cnc(C)nc3)nc(N3CC/C(=C(\F)CN)C3)c12 | 2 mg/L (≈ 4.42 µM) | 0.015 mg/L (≈ 0.0332 µM) | < 0.06 mg/L | < 0.008 mg/L | < 0.008 mg/L | 0.008 mg/L (≈ 0.0177 µM) | inhibition at 2 min, 40 µM [17]: 41.6%; IC50 [18]: > 40 µM
10 | CNc1cc(F)cc2c1[nH]c1nc(Oc3cnc(C)nc3)nc(N3CC(=C(C)CO)C3)c12 | > 64 mg/L | > 64 mg/L | 0.25 mg/L (≈ 0.574 µM) | < 0.03 mg/L | < 0.03 mg/L | – | –
11 | CCC(CO)=C1CN(c2nc(Oc3cnc(C)nc3)nc3[nH]c4c(NC)cc(F)cc4c23)C1 | ≥ 64 mg/L | 0.25 mg/L (≈ 0.556 µM) | 0.25 mg/L (≈ 0.556 µM) | < 0.008 mg/L | < 0.008 mg/L | – | Fh at 1 h, 0.1 µM [19]: 27.6%; CLH [20]: 51.4 mL/min/g; half-life at 0.1 µM [21]: 1.27 h; half-life at 0.1 µM [22]: 0.76 h; CLH [23]: 256.1 mL/min/g; Fh at 1 h, 0.1 µM [24]: 14.8%
